Results from different studies.
Nuclear receptor subfamily 4 group A member 2: Nuclear receptor subfamily 4 group A member 2 (Homo sapiens, UniProt P43354)
P2RY14: P2Y purinoceptor 14 (P2RY14, Homo sapiens, UniProt Q15391)
CDPK1: Calcium-dependent protein kinase 1 (CDPK1, Plasmodium falciparum, UniProt P62344)

| Structure (SMILES) | target | test | system | conditions | quantity | result |
| --- | --- | --- | --- | --- | --- | --- |
| Cc1cc(O)c(-c2ccc([C@@H](C)CN(C)C)cc2)c2c1[nH]c(=O)c1sccc12 | Mitogen-activated protein kinase kinase kinase 1 (MAP3K1, Homo sapiens, UniProt Q13233) | enzyme activity, inhibitor | – | 0.1 µM | inhibition | 4.39% |
| CN1C(C(=O)Nc2ccccn2)=C(O)c2sc(Cl)cc2S1(=O)=O | Nuclear receptor subfamily 4 group A member 2 | thermal stability, DSF | – | 100 µM | ΔTm | 0.18 °C |
| COc1ccc2oc(-c3ccc4nc(N)oc4c3)c/c(=N\c3ccccc3NC(=O)CCN)c2c1 | TGF-beta receptor type-1 (TGFBR1, Homo sapiens, UniProt P36897) | binding | – | 1 µM | remaining binding | 111% |
| COC(=O)[C@H](Cc1c[nH]c2ccccc12)NC(=O)COc1ccc(C)cc1 | P2RY14 | cAMP, antagonist | HEK293 | 0.1 µM | inhibition | -20% |
| C1=C/COCc2cc(ccc2OCCN2CCCC2)Nc2nccc(n2)-c2cccc(c2)COC/1 | CDPK1 | binding | – | 0.1 µM | remaining binding | 36% |
| O=C(N[C@@H](Cc1c[nH]c2ccccc12)C(=O)O)c1ccco1 | P2RY14 | cAMP, antagonist | HEK293 | 0.1 µM | inhibition | 73.6% |
| CCCCC(=O)Nc1ccc(-c2ccc3ncn(CCC)c(=O)c3c2)cn1 | CDPK1 | binding, competition with immobilised ligand | – | 0.5 µM | remaining binding | 100% |
| COc1ccc(OCC(=O)N[C@@H](Cc2c[nH]c3ccccc23)C(=O)OC(C)C)cc1 | P2RY14 | cAMP, antagonist | HEK293 | 0.1 µM | inhibition | 85.6% |
| CCN1CCN(c2cc(N3CCN(CC)CC3)nc(NCCNc3ccnc4cc(Cl)ccc34)n2)CC1 | Nuclear receptor subfamily 4 group A member 2 | thermal stability, DSF | – | 100 µM | ΔTm | -0.12 °C |
